Square brackets hold non-standard residues; d marks the D form. Peptide text beside a SMILES is read from it. * marks the point of attachment. Hmp(2R,3S) = CC[C@H](C)[C@@H](O)C(=O)O; Sta = CC(C)C[C@H](N)[C@@H](O)CC(=O)O; NMe2Val = CC(C)[C@@H](C(=O)*)N(C)C; dNMeF = CN[C@H](Cc1ccccc1)C(=O)O; NMeQ = CN[C@@H](CCC(N)=O)C(=O)O; dHiv = CC(C)[C@@H](O)C(=O)O; Hiv = CC(C)[C@H](O)C(=O)O; Isovaleryl = CC(C)CC(=O)*
Columns and labels:
[1] = system: human peripheral blood mononuclear cells (CD3+ T cells); assay: T cell proliferation in PBMCs in response to exogenous antigen; type: cell-based
In short: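 Human PBMCs were isolated from buffy coats by Ficoll-Hypaque density gradient centrifugation, washed in PBS, and checked for viability by trypan blue. They were cultured in RPMI 1640 with 2 mM L-glutamine, penicillin/streptomycin and 10% FBS, with test compound at various concentrations. Cells were antibody-stained for 30 min at 4 °C, then permeabilised for intracellular staining and fixed in 2% paraformaldehyde. Lymphocytes were gated by forward/side scatter, with 50,000 cells per sample and isotype controls.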

[2] = system: MCF7 cell lysate (cellular cathepsins D and E); assay: Inhibition of cellular cathepsins in MCF7 cell lysate; type: biochemical
[3] = system: monocyte derived dendritic cells and CD4+ T cells (autologous); assay: Autologous mixed lymphocyte reaction; type: cell-based, human; conditions: autologous MLR
[4] = system: monocyte derived dendritic cells and CD4+ T cells (allogeneic); assay: Allogeneic mixed lymphocyte reaction; type: cell-based, human; conditions: allogeneic MLR
ADAM10 = target: T1, ADAM10 (Homo sapiens, UniProt O14672); assay: Protease inhibition screen and IC50 assay, ADAM10; type: biochemical; conditions: 10 μM, panel of 59 proteases
T1 sequence (O14672 214-748): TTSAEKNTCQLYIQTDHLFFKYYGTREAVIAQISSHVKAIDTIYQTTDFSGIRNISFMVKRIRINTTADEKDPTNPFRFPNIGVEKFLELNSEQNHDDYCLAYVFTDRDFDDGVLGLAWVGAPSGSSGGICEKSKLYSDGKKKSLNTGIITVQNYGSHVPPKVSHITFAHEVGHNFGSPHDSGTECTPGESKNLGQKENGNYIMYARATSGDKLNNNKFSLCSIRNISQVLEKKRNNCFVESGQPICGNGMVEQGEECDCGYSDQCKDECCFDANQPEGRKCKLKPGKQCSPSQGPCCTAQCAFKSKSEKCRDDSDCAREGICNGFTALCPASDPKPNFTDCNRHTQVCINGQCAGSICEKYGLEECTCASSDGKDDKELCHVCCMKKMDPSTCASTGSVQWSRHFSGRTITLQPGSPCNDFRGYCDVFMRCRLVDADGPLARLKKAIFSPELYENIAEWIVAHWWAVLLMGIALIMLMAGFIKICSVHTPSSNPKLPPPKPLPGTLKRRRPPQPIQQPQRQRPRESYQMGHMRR

TACE = TACE (Homo sapiens, UniProt P78536); assay: Protease inhibition screen and IC50 assay, TACE; type: biochemical; conditions: 10 μM, panel of 59 proteases
ADAM9 = target: T2, ADAM9 (Homo sapiens, UniProt Q13443); assay: Protease inhibition screen and IC50 assay, ADAM9; type: biochemical; conditions: 10 μM, panel of 59 proteases
T2 sequence (Q13443 29-819): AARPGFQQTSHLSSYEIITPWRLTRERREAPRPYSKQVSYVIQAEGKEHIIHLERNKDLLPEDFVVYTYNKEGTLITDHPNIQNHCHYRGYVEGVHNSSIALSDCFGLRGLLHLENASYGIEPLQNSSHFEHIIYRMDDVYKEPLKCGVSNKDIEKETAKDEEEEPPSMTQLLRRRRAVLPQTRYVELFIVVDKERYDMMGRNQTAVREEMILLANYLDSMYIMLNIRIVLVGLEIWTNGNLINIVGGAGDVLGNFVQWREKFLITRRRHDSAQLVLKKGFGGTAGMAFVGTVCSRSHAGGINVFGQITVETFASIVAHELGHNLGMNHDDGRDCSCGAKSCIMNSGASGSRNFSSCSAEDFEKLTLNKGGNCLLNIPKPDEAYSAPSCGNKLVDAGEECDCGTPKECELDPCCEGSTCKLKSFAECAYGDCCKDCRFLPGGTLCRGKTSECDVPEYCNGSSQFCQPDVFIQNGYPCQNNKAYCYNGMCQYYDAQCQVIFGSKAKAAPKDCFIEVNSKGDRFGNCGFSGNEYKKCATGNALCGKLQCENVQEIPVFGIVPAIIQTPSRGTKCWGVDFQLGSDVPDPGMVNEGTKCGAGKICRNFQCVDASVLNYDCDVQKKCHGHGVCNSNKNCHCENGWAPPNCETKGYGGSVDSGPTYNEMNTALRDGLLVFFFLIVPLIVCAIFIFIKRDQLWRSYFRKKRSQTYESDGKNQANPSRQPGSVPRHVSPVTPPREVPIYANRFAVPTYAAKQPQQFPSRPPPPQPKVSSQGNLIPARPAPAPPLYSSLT

[5] = Solubility in DMSO for dilution series; type: physicochemical
Cathepsin E = target: T3, Cathepsin E (Homo sapiens, UniProt P14091); assay: Protease inhibition screen and IC50 assay, cathepsin E; type: biochemical; conditions: result in words
T3 sequence (P14091 54-396): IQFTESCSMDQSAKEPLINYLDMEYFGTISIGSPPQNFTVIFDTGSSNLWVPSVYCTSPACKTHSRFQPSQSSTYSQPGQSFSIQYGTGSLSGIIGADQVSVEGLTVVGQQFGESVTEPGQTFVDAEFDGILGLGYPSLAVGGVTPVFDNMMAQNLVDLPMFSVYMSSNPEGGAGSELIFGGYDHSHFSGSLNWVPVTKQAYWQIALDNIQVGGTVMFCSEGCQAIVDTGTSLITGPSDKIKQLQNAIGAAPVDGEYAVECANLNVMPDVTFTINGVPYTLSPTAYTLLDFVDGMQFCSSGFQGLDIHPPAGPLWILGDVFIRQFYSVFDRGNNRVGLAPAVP

Chain of TACE (P78536 215-824): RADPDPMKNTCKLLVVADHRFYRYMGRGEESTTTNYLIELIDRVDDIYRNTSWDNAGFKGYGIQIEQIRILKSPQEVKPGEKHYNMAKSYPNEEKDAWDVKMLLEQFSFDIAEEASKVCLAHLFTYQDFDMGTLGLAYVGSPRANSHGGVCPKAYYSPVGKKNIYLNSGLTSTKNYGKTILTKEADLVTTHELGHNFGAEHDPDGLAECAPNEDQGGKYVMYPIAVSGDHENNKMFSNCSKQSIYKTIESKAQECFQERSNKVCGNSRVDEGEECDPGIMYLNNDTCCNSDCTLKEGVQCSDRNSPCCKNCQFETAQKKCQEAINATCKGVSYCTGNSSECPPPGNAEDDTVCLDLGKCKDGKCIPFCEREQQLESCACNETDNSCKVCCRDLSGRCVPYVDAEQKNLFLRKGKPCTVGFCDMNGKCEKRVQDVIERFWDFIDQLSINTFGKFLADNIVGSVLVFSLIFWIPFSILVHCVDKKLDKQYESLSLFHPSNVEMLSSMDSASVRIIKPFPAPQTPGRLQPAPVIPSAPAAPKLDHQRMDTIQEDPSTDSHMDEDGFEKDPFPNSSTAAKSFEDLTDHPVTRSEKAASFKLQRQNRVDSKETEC

In the case of `COC(=O)[C@@H]1CCCN1C(=O)[C@@H](Cc1ccccc1)N(C)C(=O)[C@H](C)NC(=O)[C@@H](NC(=O)C[C@H](O)[C@H](CC(C)C)NC(=O)[C@H](CC(N)=O)NC(=O)[C@H](CC(C)C)NC(=O)[C@H](OC(=O)[C@@H](OC(=O)[C@H](C(C)C)N(C)C)C(C)C)C(C)C)[C@@H](C)O` [Compound 1, grassystatin A] (NMe2Val-[Hiv][dHiv]LN[Sta]TA[dNMeF]P-OMe), the “T cell proliferation in response to exogenous antigen (TTc)” value ([1]; 10 μM, CD3+ lymphocytes) is reported as “significantly reduce”, the T cell viability ([1]; same experiment, data not shown) is reported as “unaffected” and the “decrease in potency compared to purified cathepsin E” value ([2]; MCF7 lysate) is reported as 564 fold. The “difference in IC50 compared to pepstatin A” value ([2]; MCF7 lysate) was 100 fold, the IC50 ([2]; read-out: apparent IC50, MCF7 lysate treated directly) was about 500 nM and the “interferon-γ (IFN-γ) in response to antigen presentation” value [3] was “inhibit upregulation”. The “interleukin-17 (IL-17) in response to antigen presentation” value [3] was “inhibit upregulation”, the T cell proliferation ([3]; TTc + PMA, 5 days) was “reduce T cell proliferation in a dose dependent manner” and the IFN-γ production [4] was “significant downregulation”. For the same compound, the IL-17 production [4] was “significant downregulation”, the “inhibitory activity in protease screen” value (ADAM10) was “compromised activities” and the “inhibitory activity in protease screen” value (TACE) was “compromised activities”. The “inhibitory activity in protease screen” value (ADAM9) was “compromised activities”.

In the case of `CC[C@H](C)[C@H](NC(=O)C[C@H](O)[C@H](CC(C)C)NC(=O)[C@H](CCC(N)=O)N(C)C(=O)[C@H](CC(C)C)NC(=O)[C@H](O)[C@@H](C)CC)C(=O)NCC(=O)N(C)[C@H](Cc1ccccc1)C(=O)N1CCC[C@H]1C(=O)OC` [Compound 3, grassystatin C] ({Hmp(2R,3S)}-L[NMeQ][Sta]IG[dNMeF]P-OMe), the “solubility in DMSO” value [5] is reported as “insoluble in DMSO”.

With `CC(C)CC(=O)N[C@H](C(=O)N[C@H](C(=O)N[C@@H](CC(C)C)[C@@H](O)CC(=O)N[C@@H](C)C(=O)N[C@@H](CC(C)C)[C@@H](O)CC(=O)O)C(C)C)C(C)C` [Pepstatin A, pepstatin A] (Isovaleryl-VV[Sta]A[Sta]-OH) the “discrimination between cathepsins D and E” value (Cathepsin E) was “did not discriminate”.

— publication PMC2756064 (Journal of medicinal chemistry, 2009)
